For this data set, the system named is MS2 coat protein. Kind of data set: apparent Kd, MS2 coat protein; higher = weaker binding; RNA-MaP array; FMN 200 µM where present. The procedure, abridged:
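In 100 mM Tris-HCl pH 7.5, 80 mM KCl, 4 mM MgCl2, BSA, DTT, yeast tRNA and Tween-20, SNAP-549-labelled MS2 coat protein was titrated from 0.7 or 1.5 nM, doubling to 3 µM, over designs transcribed by stalled E. coli RNA polymerase on Illumina sequencing-chip clusters. This was done first without ligand, then with ligand held constant. After green signal was normalised to red-channel RNA signal and control-cluster median Fmax, the apparent Kd was taken as the median of filtered per-cluster binding-curve fits.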

[1] abbreviates: ligand present: flavin mononucleotide, designed as: OFF switch for flavin mononucleotide.
Setting [2] is: designed as: OFF switch for flavin mononucleotide, no ligand.
Where [3] appears, read: designed as: ON switch for flavin mononucleotide, no ligand.
Where [4] appears, read: ligand present: flavin mononucleotide, designed as: ON switch for flavin mononucleotide.

These results are taken from the EternaBench riboswitch data.

As a reminder, the apparent Kd is a dissociation constant that holds for the conditions of the assay.

Regarding “GUGACGGAUGUAGGAUAUGCUGACCAAUGGUCAGCAGAAGGACAUGAGGAUCACCCAUGUCAUCCUUAUAAUAAAUACCGUCAC”, the “apparent Kd” value under setting [1] was found to be 18.3 nM.
As for “CGGAGGUCAGGAUAUGCAUGGCGGGACUUGCGUCGUGGCGUGCAGAAGGGACAUGAGGAUCACCCAUGUGGAGA”, the “apparent Kd” value under setting [2] stood at 83.2 nM and the “apparent Kd” value under setting [1] turned out to be 259 nM.
On the same counts, the results for “GGUGCGUAUGUGAGGAUAUGCUGGUCCUUGGAUCAGCAGAAGGCACAUGAGGAUCACCCAUGUGGUGUCGUACA” are 347 nM and 40.1 nM.
Turning to “UUCCUGUCAGGAUAUGACUAGAUGCACGUUAGUGUGUUUACUUAGAAGGGACAUGAGGAUCACCCAUGUAUUCC”, the “apparent Kd” value reads like this: under setting [2], 26.2 nM; under setting [1], 24.3 nM.
Regarding “UUUAUGUGAGGAUAUAGUACUCCUUCUAUUAUUAUUGAGUACUAGAAGGCACAUGAGGAUCACCCAUGUAGUAC”, the “apparent Kd” value turned out to be 30 nM under setting [2] and 48.3 nM under setting [1].
On the same counts, the results for “GUUUCACAUGAGGAUCACCCAUGUGAGGAUAUCGAUUUGUUAACCGUAGUUAAUAGAUCGAGAAGGCGCGUGAU” are 70.6 nM and 68.8 nM.
On the same counts, the results for “CGAGUUUUUGAGAAGGCAUAUUAUAUUAUACCACAUGUUUACAUGAGGAUCACCCAUGUUUCCUAUGAGGAUAUCAGAAUGUCG” are 9.34 nM and 7.33 nM.
With “UCCACUGCUGAGAAGGGAUCCGUGUGGUUCGAAUCAGGAUAUCGAUACAGUGCAGCAUGAGGACAUGAGGAUCACCCAUGUAUU”, the “apparent Kd” value turned out to be 16 nM under setting [3] and 13 nM under setting [4].
With “UCACGGGACUGAGGAUAUACAUUUAUUAUUUUUGUAGAAGGCAGAAUGUUAGUUUUUUCACUAUACAUGAGGAUCACCCAUGUU”, the “apparent Kd” value reads like this: under setting [2], 27.1 nM; under setting [1], 19.9 nM.
With “UUAUAUAAUGUGAGGAUAUGCUGGUCGAGAGAUCAGCAGAAGGCACAUGAGGAUCACCCAUGUAGUAAAUUUUA”, the “apparent Kd” value reads like this: under setting [2], 22.5 nM; under setting [1], 25.9 nM.
As for “GGGUACAUCGGAGGAUAUCAUGUAAAUACAUGAGGAUCACCCAUGUCGAUGGAGACAUCGGAGAUUGAGAAGGCCGAUGUACCG”, the “apparent Kd” value worked out at 452 nM under setting [3] and 25.9 nM under setting [4].
On the same counts, the results for “AUUUAGUGCGAGAAGGCGUGGUCACAUGAGGAUCACCCAUGUCAGUACACGAGGAUAUCGAUUCGCUGUGUAAACACAAGCGAC” are 80.7 nM and 6.67 nM.
On to “AAAUAGCUUGAGGAUAUUGGAUUGGAUUCAGUGCGAGAAGGCAAGACAUGAGGAUCACCCAUGUUGUGUUGGGA”, for which the “apparent Kd” value by setting is: under setting [2], 47.2 nM; under setting [1], 90 nM.
The matching figures for “AACGACUUAGGAUAUACAUGAGGAUCACCCAUGUUCAAAUCGUGGGUCAGGUGAGAAGGUAGAAGGAAGUCACU”: 33.6 nM and 93.7 nM.
The matching figures for “AAUGUUUGAUUCCACUUAUACAUGAGGAUCACCCAUGUUAUCGAGGAUAUGCAUUAGAGUGUUUAGCAGAAGGCGAUGUAAUUU”: 6.74 nM and 17.5 nM.
In the case of “GGGUGAUCCUUAGGAUAUCCCGCGCCAAAGUGCGUUUAUACUACAUGAGGAUCACCCAUGUAACGGGAGAAGGGAGGAAGCCCG”, the “apparent Kd” value under setting [3] was determined as 11 nM and the “apparent Kd” value under setting [4] came out at 4.31 nM.
The matching figures for “UGGUACUAGGGAGGAUAUGCGAAGAUACAUGAGGAUCACCCAUGUUUAAGAAUGCCGAGAGGCAACUAGAAGGCCCUAGUACCU”: 8.5 nM and 5.38 nM.
On to “ACAGCUGAAGGAUAUACUUGGAAAAAAAAAAAAAAAAAAAAACAUGAGGAUCACCCAUGUAGAAGGUCAGCUGA”, for which the “apparent Kd” value is, setting by setting: under setting [2], 52.9 nM; under setting [1], 78.5 nM.
“AUUUUACAUGAGGAUCACCCAUGUUUUGGUGGAUCAGGAUAUAAAUUGAAUGAGUUUUAGUUAGAAGGGAUAUUUA”: the “apparent Kd” value came out at 67.2 nM under setting [3] and 99 nM under setting [4].
Consider “AACUAGUGAGGAUAUACAUGAGGAUCACCCAUGUACGUCGUGGGUAGAAAACAAGUCAGUAGAAGGUGCUAGAC”, for which the “apparent Kd” value reads like this: under setting [2], 157 nM; under setting [1], 248 nM.
On to “GGAGUACAUGAGGAUCACCCAUGUUGGAACGAAGUAGGAUAUGUACAAUAUUAAAUAAAAACAGAAGGACUAAUAA”, for which the “apparent Kd” value turned out to be 62.4 nM under setting [3] and 39 nM under setting [4].
Consider “GAUCGUUUAGAGGAUAUCGUGCUAAACAUUACAUGAGAAGGCUAGACAUGAGGAUCACCCAUGUAUGCUCGUGA”, for which the “apparent Kd” value reads like this: under setting [2], 15.5 nM; under setting [1], 17.1 nM.
On the same counts, the results for “CAGUGCAAUGUAGGAUAUGCUCAGGAAUACUGAGCAGAAGGACAUGAGGAUCACCCAUGUAAAAUGAAAGAUAAUAAAGCACUG” are 16.1 nM and 51 nM.
On the same counts, the results for “AAUCAUGUCCGAGGAUAUCUGGAAACAUUUUCAAGAGAAGGCGGACAUGAGGAUCACCCAUGUCUCUCCUCAUCAACUACAAAU” are 14.6 nM and 89 nM.
The matching figures for “CCACGGUAUGUAGGAUAUGCAUAGCAUUGCUAUGCAGAAGGACAUGAGGAUCACCCAUGUAUGUAUUCCAUACUAAUCCCGUGA”: 5.96 nM and 5.3 nM.
With “AAAGGUUGAGGAUAUGCGUGGAAAAAGUGUAUUCAAAAAAAACAUGAGGAUCACCCAUGUAGAAGGCGACCAAA”, the “apparent Kd” value under setting [2] was determined as 93.6 nM and the “apparent Kd” value under setting [1] amounted to 245 nM.
The matching figures for “UGUGGUGGUUAGGAUAUAAUUAGAGGUUACUCGUUAGAAGGAGCUACAUGAGGAUCACCCAUGUGACUGUCCGC”: 29.8 nM and 35.1 nM.
For the sequence “AAAUAUAAUGAGGAUAUCGUACUGGAUAUAGUGCGAGAAGGCAUUACAUGAGGAUCACCCAUGUUUUGUUGGGA”, the “apparent Kd” value was 30.8 nM under setting [2] and 89.5 nM under setting [1].
The matching figures for “UGUCGGAGCAGAGGAUAUUACAUGAGGAUCACCCAUGUAUGAACCAAUAGCUGUAAACAGCAAUGUAAGAAGGCUGCUCCGACA”: 12.7 nM and 191 nM.
On the same counts, the results for “CCAUGGCAUGUAGGAUAUGUCUGACAAAGUCAGACAGAAGGACAUGAGGAUCACCCAUGUAAACCGAAAGGAACAUAGCCAUGG” are 6.54 nM and 7.3 nM.
Regarding “GCACUCAAGUUAGGAUAUGGACCAGAAACUGGUCCAGAAGGAACAUGGGAACAUGAGGAUCACCCAUGUUCCAGAAACGAGUGC”, the “apparent Kd” value under setting [3] came to 840 nM and the “apparent Kd” value under setting [4] came out at 186 nM.
“GGGCAACAUGAGGAUCACCCAUGUGAGGAUAUGGGCCCGGGCCCGAAAGGGCCCGGGCCCAGAAGGCACAGCCC”: the “apparent Kd” value is 17.9 nM under setting [2] and 17.1 nM under setting [1].
As to “GUCUGGCUAGGAUAUACAGUGUCCACAAGUUAGUUACCCUAACAUGAGGAUCACCCAUGUAGAAGGAGUGAGAA”, the “apparent Kd” value is, setting by setting: under setting [2], 72.9 nM; under setting [1], 308 nM.
As for “AUCCAGGUAACAUGAGGAUCACCCAUGUUCCUUCGCUCUGGCGAGGAUAUGAAGGGAUUGUCCCAUCAGAAGGCGCAUGGGUGC”, the “apparent Kd” value under setting [3] was 46.7 nM and the “apparent Kd” value under setting [4] was determined as 57.5 nM.
For “UUUAGUUUAGGAUAUGUAGACAUUAACAUGAGGAUCACCCAUGUAGAUCCUGAAUUGGCUACAGAAGGGAGCAUUU”, the “apparent Kd” value under setting [2] was found to be 290 nM and the “apparent Kd” value under setting [1] was determined as 314 nM.
Take “GGAGAACAUGAGGAUCACCCAUGUGAGCGGUAGCUAGGAUAUGCGGGAAGGAAGAGAGAAGCAGAAGGAGUCGGUA”: the “apparent Kd” value was 36.1 nM under setting [3] and 22.9 nM under setting [4].
On the same counts, the results for “GUAGCAUACCGAGGAUAUUCGUCCGGAUUACGGACAUGAGGAUCACCCAUGUGGCGAAAGCCUUGGGAGAAGGCGGAAUGCUAC” are 732 nM and 247 nM.
In the case of “AUAAAACAUGAGGAUCACCCAUGUAAAAAUAUGGGAGGAUAUGCGAAAUAAAAUAAAUAAGCAGAAGGCCUAAAAA”, the “apparent Kd” value under setting [3] was 50.4 nM and the “apparent Kd” value under setting [4] is 23.7 nM.
For the sequence “GCUAAGAAAGGAUAUACACCGGUGAGCCGCUGAUUUCAGCAACAUGAGGAUCACCCAUGUAGAAGGUUUAUGGG”, the “apparent Kd” value was determined as 367 nM under setting [2] and 110 nM under setting [1].
On the same counts, the results for “UUAUGUUUUGUAGGAUAUCAUUAGUUUUGUAUUUUAAUUGUAAUUUAGAUAUGAGAAGGACAUUUACAUGAGGAUCACCCAUGU” are 20.3 nM and 14.2 nM.
The matching figures for “UGACUGAUAUAGAAGGGUAUGUGGGAAUUACAUGAGGAUCACCCAUGUUUUAUAGGAUAUGUAUAUAGAAUUUAAUCAAGUUUA”: 40.5 nM and 37.1 nM.
For the sequence “ACAUGAGGAUCACCCAUGUGGACAUAGGAUAUUGGUGGUCAGGCGUGUUAUACAGGAUAGGUCUGCGAGAAGGGUGUGCGUUGC”, the “apparent Kd” value is 84.9 nM under setting [3] and 75 nM under setting [4].
Consider “CGAUAGGACAGAGGAUAUACACAUGAGGAUCACCCAUGUGAUUACAACGCGUAAGCUCCAAACAUGUAGAAGGCUGUCCUAUCG”, for which the “apparent Kd” value is, setting by setting: under setting [2], 17.6 nM; under setting [1], 20.6 nM.
On the same counts, the results for “AAUGUAUCCUCGGGAUCCACAUGAGGAUCACCCAUGUAGACUCAGGAUAUCCAAUGCGUUGGCAGGGAGAAGGGAGCUCGCAUG” are 33.7 nM and 38.7 nM.
Consider “CGGCGCUGUCGAGAGGAUAUGCGGUGAUGGACAUGAGGAUCACCCAUGUUAGCGAUAGCAUCACGGUAGAAGGCUCUUACGCCUG”, for which the “apparent Kd” value is, setting by setting: under setting [3], 378 nM; under setting [4], 174 nM.
For “AACAUGUGAGGAUAUUGAUUGGAGACGUGGAGACCGCUAAUUAAGAAGGUACAUGAGGAUCACCCAUGUCCCAU”, the “apparent Kd” value was determined as 215 nM under setting [2] and 231 nM under setting [1].
On the same counts, the results for “UAGGGCUUGGGCAGAAGGGUUACAUGAGGAUCACCCAUGUACAGAAGGAGAGCCUUGGGAAAGCUCUAGGAUAUGUCUAUGGGU” are 9.93 nM and 6.66 nM.
On the same counts, the results for “CCUGAGUGUCUAGGAUAUGCAUACCCGAGCUUUGCAGAAGGAGACAUGAGGAUCACCCAUGUGGACUUGGCAGGUCUCGCACCA” are 5.91 nM and 7.59 nM.
